Measurements taken from ChEMBL document CHEMBL4138113, “Novel propanamides as fatty acid amide hydrolase inhibitors” (Eur J Med Chem, 2017).
pIC50: −log10 of the molar value.

Target: T1, Fatty-acid amide hydrolase 1 (Rattus norvegicus, UniProt P97612)
T1 sequence (P97612 whole entry): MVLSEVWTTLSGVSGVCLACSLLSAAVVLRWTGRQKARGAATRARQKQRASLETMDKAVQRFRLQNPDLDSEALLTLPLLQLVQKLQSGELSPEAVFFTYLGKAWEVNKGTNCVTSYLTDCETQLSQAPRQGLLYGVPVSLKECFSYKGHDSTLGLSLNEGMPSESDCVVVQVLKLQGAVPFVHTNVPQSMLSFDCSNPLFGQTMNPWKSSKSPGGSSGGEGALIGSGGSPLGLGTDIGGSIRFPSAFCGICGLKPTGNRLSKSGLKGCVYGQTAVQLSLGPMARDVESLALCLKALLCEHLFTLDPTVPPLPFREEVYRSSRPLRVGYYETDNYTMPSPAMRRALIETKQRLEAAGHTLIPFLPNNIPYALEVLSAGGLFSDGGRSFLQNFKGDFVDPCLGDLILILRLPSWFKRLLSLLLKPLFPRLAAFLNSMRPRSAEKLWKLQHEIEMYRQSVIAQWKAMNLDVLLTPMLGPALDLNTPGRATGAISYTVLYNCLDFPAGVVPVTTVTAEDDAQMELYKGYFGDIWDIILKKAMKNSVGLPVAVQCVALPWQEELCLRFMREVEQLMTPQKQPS
Test: Inhibition of rat brain FAAH using [3H]AEA as substrate
Method in brief: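 Brains (minus cerebella) of adult Wistar or Sprague-Dawley rats homogenized in HEPES/MgCl2 pH 7.0, washed by repeated centrifugation, preincubated 15 min at 37 °C, resuspended in Tris-HCl/EDTA/MgCl2 pH 7.4. 1 µg protein per assay mixed on ice with inhibitor, then 0.5 µM [3H]AEA with fatty acid-free BSA, 10 min at 37 °C. Charcoal/HCl stop, supernatant counted. At least five half-log concentrations, at least 3 experiments.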

CCCCC/C=C\C/C=C\C/C=C\C/C=C\CCCC(=O)NCCc1c[nH]c2ccc(O)cc12
pIC50: 5.92
